Assay [1] deals with Sodium channel protein type 5 subunit alpha (Homo sapiens, UniProt Q14524). As to the kind of experiment: Inhibition of human Nav1.5 expressed in HEK293 cells assessed as inward peak current by ion-works quattro patch clamp electrophysiology method. Type of assay: cell-based. The method in brief:
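Stable HEK293 line expressing human NaV1.5, recorded by population patch clamp on the IonWorks Quattro.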
For orientation: Patch clamp records ionic current or voltage across a cell membrane.

The target in assay [2] is Sodium channel protein type 9 subunit alpha (Homo sapiens, UniProt Q15858). As to the kind of experiment: Inhibition of human Nav1.7 expressed in HEK293 cells assessed as inward peak current by ion-works quattro patch clamp electrophysiology method. The class given is cell-based.

From ChEMBL document CHEMBL3797186, “Single Residue Substitutions That Confer Voltage-Gated Sodium Ion Channel Subtype Selectivity in the NaV1.7 Inhibitory Peptide GpTx-1” (J Med Chem, 2016) come the findings set out here.

Positions of bridges follow the written chain, without caps; N, C: chain ends. Residues, ends and D or L forms follow the SMILES beside them.

Sodium channel protein type 5 subunit alpha, sequence (Q14524 whole entry): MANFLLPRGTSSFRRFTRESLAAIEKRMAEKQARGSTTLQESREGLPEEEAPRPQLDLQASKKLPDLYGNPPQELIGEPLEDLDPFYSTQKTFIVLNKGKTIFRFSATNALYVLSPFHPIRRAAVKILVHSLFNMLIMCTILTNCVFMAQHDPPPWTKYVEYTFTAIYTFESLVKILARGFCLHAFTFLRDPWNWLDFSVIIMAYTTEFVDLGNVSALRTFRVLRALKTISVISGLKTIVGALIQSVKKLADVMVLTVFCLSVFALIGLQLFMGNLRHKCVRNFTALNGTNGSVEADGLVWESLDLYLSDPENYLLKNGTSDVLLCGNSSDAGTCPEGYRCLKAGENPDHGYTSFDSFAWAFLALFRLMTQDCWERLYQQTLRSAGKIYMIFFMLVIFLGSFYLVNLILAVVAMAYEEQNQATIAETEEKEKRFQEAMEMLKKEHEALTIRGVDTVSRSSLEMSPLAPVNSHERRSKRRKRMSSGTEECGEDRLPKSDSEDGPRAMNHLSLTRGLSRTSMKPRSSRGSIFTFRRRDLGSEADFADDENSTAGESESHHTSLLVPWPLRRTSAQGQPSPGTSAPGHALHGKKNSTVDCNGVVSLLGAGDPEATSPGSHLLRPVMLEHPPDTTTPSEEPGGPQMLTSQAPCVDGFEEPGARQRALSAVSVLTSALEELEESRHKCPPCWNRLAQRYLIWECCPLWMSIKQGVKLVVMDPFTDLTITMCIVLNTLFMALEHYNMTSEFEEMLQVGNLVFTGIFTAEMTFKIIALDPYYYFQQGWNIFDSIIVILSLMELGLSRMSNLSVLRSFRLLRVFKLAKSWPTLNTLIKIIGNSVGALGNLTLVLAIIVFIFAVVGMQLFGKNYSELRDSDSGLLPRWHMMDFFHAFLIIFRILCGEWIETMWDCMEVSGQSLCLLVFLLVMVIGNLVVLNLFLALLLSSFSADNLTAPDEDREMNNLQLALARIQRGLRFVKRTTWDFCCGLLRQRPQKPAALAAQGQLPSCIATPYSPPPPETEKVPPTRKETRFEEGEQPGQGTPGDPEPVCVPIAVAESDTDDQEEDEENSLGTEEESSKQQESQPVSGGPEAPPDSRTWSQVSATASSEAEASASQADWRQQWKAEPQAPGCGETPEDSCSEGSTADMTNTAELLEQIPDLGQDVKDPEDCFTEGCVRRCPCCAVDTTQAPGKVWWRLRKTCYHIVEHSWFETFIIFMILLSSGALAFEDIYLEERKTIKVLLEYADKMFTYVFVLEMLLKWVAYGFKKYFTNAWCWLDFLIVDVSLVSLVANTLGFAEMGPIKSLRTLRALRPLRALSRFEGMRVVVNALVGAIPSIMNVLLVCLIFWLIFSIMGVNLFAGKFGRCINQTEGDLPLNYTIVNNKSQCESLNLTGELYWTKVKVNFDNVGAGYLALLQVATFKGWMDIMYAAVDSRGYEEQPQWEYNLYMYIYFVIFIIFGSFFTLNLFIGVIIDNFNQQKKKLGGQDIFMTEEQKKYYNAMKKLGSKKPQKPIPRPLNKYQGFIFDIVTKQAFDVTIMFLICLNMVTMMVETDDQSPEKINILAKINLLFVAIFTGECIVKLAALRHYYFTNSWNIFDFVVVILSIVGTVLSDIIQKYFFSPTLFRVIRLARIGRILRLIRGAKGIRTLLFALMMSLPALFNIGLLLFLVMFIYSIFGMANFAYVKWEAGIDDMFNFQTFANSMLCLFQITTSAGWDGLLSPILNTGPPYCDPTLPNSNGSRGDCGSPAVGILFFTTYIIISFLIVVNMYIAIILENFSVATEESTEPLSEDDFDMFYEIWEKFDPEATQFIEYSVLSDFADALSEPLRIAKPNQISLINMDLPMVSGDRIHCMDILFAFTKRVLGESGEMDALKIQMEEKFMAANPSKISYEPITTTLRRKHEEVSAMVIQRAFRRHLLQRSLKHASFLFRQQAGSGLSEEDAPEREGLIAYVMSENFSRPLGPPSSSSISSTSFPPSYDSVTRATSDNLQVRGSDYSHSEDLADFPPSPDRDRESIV
Sodium channel protein type 9 subunit alpha, sequence (Q15858 whole entry): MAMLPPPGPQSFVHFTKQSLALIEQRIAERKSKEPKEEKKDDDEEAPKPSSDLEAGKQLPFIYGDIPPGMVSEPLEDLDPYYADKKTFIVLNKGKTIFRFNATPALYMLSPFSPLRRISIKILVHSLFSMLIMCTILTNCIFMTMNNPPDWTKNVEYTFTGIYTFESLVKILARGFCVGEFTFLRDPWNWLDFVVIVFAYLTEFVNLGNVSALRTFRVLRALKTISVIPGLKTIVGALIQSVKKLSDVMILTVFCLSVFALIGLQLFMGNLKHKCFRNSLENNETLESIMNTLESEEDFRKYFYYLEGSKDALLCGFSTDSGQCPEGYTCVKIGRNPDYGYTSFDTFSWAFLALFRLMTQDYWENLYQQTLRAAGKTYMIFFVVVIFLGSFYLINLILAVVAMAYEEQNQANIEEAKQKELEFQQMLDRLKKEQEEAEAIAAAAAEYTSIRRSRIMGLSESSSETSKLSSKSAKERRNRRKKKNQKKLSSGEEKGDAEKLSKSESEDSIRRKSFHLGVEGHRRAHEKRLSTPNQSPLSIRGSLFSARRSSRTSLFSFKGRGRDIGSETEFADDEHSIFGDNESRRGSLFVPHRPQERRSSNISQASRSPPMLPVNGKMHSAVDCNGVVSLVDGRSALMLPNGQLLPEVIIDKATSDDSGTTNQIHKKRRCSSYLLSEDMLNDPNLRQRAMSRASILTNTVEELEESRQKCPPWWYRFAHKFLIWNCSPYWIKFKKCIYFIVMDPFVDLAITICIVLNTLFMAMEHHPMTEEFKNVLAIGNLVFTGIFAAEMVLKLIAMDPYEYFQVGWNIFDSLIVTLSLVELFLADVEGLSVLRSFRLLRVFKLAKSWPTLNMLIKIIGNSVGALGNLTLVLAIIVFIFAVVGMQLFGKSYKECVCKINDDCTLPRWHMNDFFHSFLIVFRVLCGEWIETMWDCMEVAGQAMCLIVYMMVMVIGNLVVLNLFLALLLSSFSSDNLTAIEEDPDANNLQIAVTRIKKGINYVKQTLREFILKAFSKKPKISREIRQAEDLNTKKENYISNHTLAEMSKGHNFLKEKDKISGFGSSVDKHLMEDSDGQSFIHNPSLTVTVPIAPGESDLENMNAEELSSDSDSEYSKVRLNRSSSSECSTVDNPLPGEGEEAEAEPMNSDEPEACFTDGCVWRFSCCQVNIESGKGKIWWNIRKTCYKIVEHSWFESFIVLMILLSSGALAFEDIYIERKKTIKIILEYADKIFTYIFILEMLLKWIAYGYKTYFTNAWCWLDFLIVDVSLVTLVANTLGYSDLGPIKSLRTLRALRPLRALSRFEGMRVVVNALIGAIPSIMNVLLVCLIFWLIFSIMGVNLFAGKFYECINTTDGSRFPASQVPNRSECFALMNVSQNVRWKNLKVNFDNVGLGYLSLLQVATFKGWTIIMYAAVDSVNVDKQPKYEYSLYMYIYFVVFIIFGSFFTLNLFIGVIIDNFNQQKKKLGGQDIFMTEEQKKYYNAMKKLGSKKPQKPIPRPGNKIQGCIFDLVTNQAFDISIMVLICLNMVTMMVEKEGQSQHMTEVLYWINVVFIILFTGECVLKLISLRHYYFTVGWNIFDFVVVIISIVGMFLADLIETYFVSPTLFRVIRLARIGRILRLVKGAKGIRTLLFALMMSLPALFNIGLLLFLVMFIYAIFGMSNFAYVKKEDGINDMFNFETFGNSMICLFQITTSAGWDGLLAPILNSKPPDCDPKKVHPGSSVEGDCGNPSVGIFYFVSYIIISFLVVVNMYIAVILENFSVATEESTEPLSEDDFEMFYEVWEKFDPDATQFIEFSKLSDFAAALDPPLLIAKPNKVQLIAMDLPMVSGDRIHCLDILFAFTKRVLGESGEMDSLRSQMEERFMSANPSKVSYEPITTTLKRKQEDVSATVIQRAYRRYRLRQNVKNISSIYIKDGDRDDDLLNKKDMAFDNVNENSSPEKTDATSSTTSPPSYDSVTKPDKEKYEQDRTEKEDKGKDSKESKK

Usually IC50 stands for the concentration that gives 50% inhibition. Take `CC[C@H](C)[C@@H]1NC(=O)[C@@H]2CSSC[C@@H]3NC(=O)[C@H](C(C)C)NC(=O)[C@H](CC(C)C)NC(=O)[C@H](CC(N)=O)NC(=O)[C@@H]4CCCN4C(=O)[C@H](CCCNC(=N)N)NC(=O)[C@H](CSSC[C@H](NC(=O)[C@H](CC(=O)O)NC(=O)[C@@H](N)Cc4c[nH]c5ccccc45)C(=O)N[C@@H](CC(C)C)C(=O)NCC(=O)N[C@@H](Cc4ccccc4)C(=O)N[C@@H](CCSC)C(=O)N[C@@H](CCCNC(=N)N)C(=O)N[C@@H](CCCCN)C(=O)N2)NC(=O)[C@H](CSSC[C@@H](C(=O)N[C@@H](CCCCN)C(=O)N[C@@H](Cc2ccc(O)cc2)C(=O)N[C@H](C(=O)N[C@@H](Cc2ccccc2)C(N)=O)C(C)C)NC(=O)[C@H](Cc2c[nH]c4ccccc24)NC(=O)[C@H](CCCCN)NC(=O)[C@H](Cc2cnc[nH]2)NC(=O)[C@H]([C@@H](C)O)NC(=O)[C@H](CCCNC(=N)N)NC(=O)[C@H](CO)NC3=O)NC(=O)[C@H](CCCCN)NC(=O)[C@H](CC(=O)O)NC(=O)[C@H](CC(N)=O)NC(=O)[C@H](CC(=O)O)NC(=O)[C@@H]2CCCN2C1=O`: the IC50 in assay [1] is over 5 µM; in assay [2], 0.2 µM.
In the same order, the values of `CC[C@H](C)[C@@H]1NC(=O)[C@@H]2CSSC[C@@H]3NC(=O)[C@H](C(C)C)NC(=O)[C@H](CC(C)C)NC(=O)[C@H](CC(N)=O)NC(=O)[C@@H]4CCCN4C(=O)[C@H](CCCNC(=N)N)NC(=O)[C@H](CSSC[C@H](NC(=O)[C@@H](N)Cc4c[nH]c5ccccc45)C(=O)N[C@@H](CC(C)C)C(=O)NCC(=O)N[C@@H](Cc4ccccc4)C(=O)N[C@@H](CCSC)C(=O)N[C@@H](CCCNC(=N)N)C(=O)N[C@@H](CCCCN)C(=O)N2)NC(=O)[C@H](CSSC[C@@H](C(=O)N[C@@H](CCCCN)C(=O)N[C@@H](Cc2ccc(O)cc2)C(=O)N[C@H](C(=O)N[C@@H](Cc2ccccc2)C(N)=O)C(C)C)NC(=O)[C@H](Cc2c[nH]c4ccccc24)NC(=O)[C@H](CCCCN)NC(=O)[C@H](Cc2cnc[nH]2)NC(=O)[C@H]([C@@H](C)O)NC(=O)[C@H](CCCNC(=N)N)NC(=O)[C@H](CO)NC3=O)NC(=O)[C@H](CCCCN)NC(=O)[C@H](CC(=O)O)NC(=O)[C@H](CC(N)=O)NC(=O)[C@H](CC(=O)O)NC(=O)[C@@H]2CCCN2C1=O` (H-WCLGFMRKCIPDNDKCCRPNLVCSRTHKWCKYVF-NH2; disulfide 2-17, 9-23, 16-30) are over 5 µM and 0.07 µM.
For `CC[C@H](C)[C@@H]1NC(=O)[C@@H]2CSSC[C@@H]3NC(=O)[C@H](C(C)C)NC(=O)[C@H](CC(C)C)NC(=O)[C@H](CC(N)=O)NC(=O)[C@@H]4CCCN4C(=O)[C@H](CCCNC(=N)N)NC(=O)[C@H](CSSC[C@H](NC(=O)[C@@H](N)CC(=O)O)C(=O)N[C@@H](CC(C)C)C(=O)NCC(=O)N[C@@H](Cc4ccccc4)C(=O)N[C@@H](CCSC)C(=O)N[C@@H](CCCNC(=N)N)C(=O)N[C@@H](CCCCN)C(=O)N2)NC(=O)[C@H](CSSC[C@@H](C(=O)N[C@@H](CCCCN)C(=O)N[C@@H](Cc2ccc(O)cc2)C(=O)N[C@H](C(=O)N[C@@H](Cc2ccccc2)C(=O)N[C@@H](CCCNC(=N)N)C(N)=O)C(C)C)NC(=O)[C@H](Cc2c[nH]c4ccccc24)NC(=O)[C@H](CCCCN)NC(=O)[C@H](Cc2cnc[nH]2)NC(=O)[C@H]([C@@H](C)O)NC(=O)[C@H](CCCNC(=N)N)NC(=O)[C@H](CO)NC3=O)NC(=O)[C@H](CCCCN)NC(=O)[C@H](CC(=O)O)NC(=O)[C@H](CC(N)=O)NC(=O)[C@H](CC(=O)O)NC(=O)[C@@H]2CCCN2C1=O`, in that order: over 5 µM and 0.13 µM.
In the same order, the values of `CC[C@H](C)[C@@H]1NC(=O)[C@@H]2CSSC[C@@H]3NC(=O)[C@H](C(C)C)NC(=O)[C@H](CC(C)C)NC(=O)[C@H](CC(N)=O)NC(=O)[C@@H]4CCCN4C(=O)[C@H](CCCNC(=N)N)NC(=O)[C@H](CSSC[C@H](NC(=O)[C@@H](N)CC(=O)O)C(=O)N[C@@H](CC(C)C)C(=O)NCC(=O)N[C@@H](Cc4ccccc4)C(=O)N[C@@H](CCSC)C(=O)N[C@@H](CCCNC(=N)N)C(=O)N[C@@H](CCCCN)C(=O)N2)NC(=O)[C@H](CSSC[C@@H](C(=O)N[C@@H](CCCCN)C(=O)N[C@@H](CCC(=O)O)C(=O)N[C@H](C(=O)N[C@@H](Cc2ccccc2)C(N)=O)C(C)C)NC(=O)[C@H](Cc2c[nH]c4ccccc24)NC(=O)[C@H](CCCCN)NC(=O)[C@H](Cc2cnc[nH]2)NC(=O)[C@H]([C@@H](C)O)NC(=O)[C@H](CCCNC(=N)N)NC(=O)[C@H](CO)NC3=O)NC(=O)[C@H](CCCCN)NC(=O)[C@H](CC(=O)O)NC(=O)[C@H](CC(N)=O)NC(=O)[C@H](CC(=O)O)NC(=O)[C@@H]2CCCN2C1=O` (H-DCLGFMRKCIPDNDKCCRPNLVCSRTHKWCKEVF-NH2; disulfide 2-17, 9-23, 16-30) are over 5 µM and over 5 µM.
Regarding `CC[C@H](C)[C@@H]1NC(=O)[C@@H]2CSSC[C@@H]3NC(=O)[C@H](C(C)C)NC(=O)[C@H](CC(C)C)NC(=O)[C@H](CC(N)=O)NC(=O)[C@@H]4CCCN4C(=O)[C@H](CCCNC(=N)N)NC(=O)[C@H](CSSC[C@H](NC(=O)[C@H](CC(=O)O)NC(=O)[C@@H](N)CCCCN)C(=O)N[C@@H](CC(C)C)C(=O)NCC(=O)N[C@@H](Cc4ccccc4)C(=O)N[C@@H](CCSC)C(=O)N[C@@H](CCCNC(=N)N)C(=O)N[C@@H](CCCCN)C(=O)N2)NC(=O)[C@H](CSSC[C@@H](C(=O)N[C@@H](CCCCN)C(=O)N[C@@H](Cc2ccc(O)cc2)C(=O)N[C@H](C(=O)N[C@@H](Cc2ccccc2)C(N)=O)C(C)C)NC(=O)[C@H](Cc2c[nH]c4ccccc24)NC(=O)[C@H](CCCCN)NC(=O)[C@H](Cc2cnc[nH]2)NC(=O)[C@H]([C@@H](C)O)NC(=O)[C@H](CCCNC(=N)N)NC(=O)[C@H](CO)NC3=O)NC(=O)[C@H](CCCCN)NC(=O)[C@H](CC(=O)O)NC(=O)[C@H](CC(N)=O)NC(=O)[C@H](CC(=O)O)NC(=O)[C@@H]2CCCN2C1=O`, the concentration for half-maximal inhibition (IC50) was over 5 µM in assay [1] and 0.12 µM in assay [2].
For `CC[C@H](C)[C@@H]1NC(=O)[C@@H]2CSSC[C@@H]3NC(=O)[C@H](C(C)C)NC(=O)[C@H](CC(C)C)NC(=O)[C@H](CC(N)=O)NC(=O)[C@@H]4CCCN4C(=O)[C@H](CCCNC(=N)N)NC(=O)[C@H](CSSC[C@H](NC(=O)[C@@H](N)CC(=O)O)C(=O)N[C@@H](CC(C)C)C(=O)NCC(=O)N[C@@H](Cc4ccccc4)C(=O)N[C@@H](CCSC)C(=O)N[C@@H](CCCNC(=N)N)C(=O)N[C@@H](CCCCN)C(=O)N2)NC(=O)[C@H](CSSC[C@@H](C(=O)N[C@@H](CCC(=O)O)C(=O)N[C@@H](Cc2ccc(O)cc2)C(=O)N[C@H](C(=O)N[C@@H](Cc2ccccc2)C(N)=O)C(C)C)NC(=O)[C@H](Cc2c[nH]c4ccccc24)NC(=O)[C@H](CCCCN)NC(=O)[C@H](Cc2cnc[nH]2)NC(=O)[C@H]([C@@H](C)O)NC(=O)[C@H](CCCNC(=N)N)NC(=O)[C@H](CO)NC3=O)NC(=O)[C@H](CCCCN)NC(=O)[C@H](CC(=O)O)NC(=O)[C@H](CC(N)=O)NC(=O)[C@H](CC(=O)O)NC(=O)[C@@H]2CCCN2C1=O` (H-DCLGFMRKCIPDNDKCCRPNLVCSRTHKWCEYVF-NH2; disulfide 2-17, 9-23, 16-30), in that order: over 5 µM and over 5 µM.
`CC[C@H](C)[C@@H]1NC(=O)[C@@H]2CSSC[C@@H]3NC(=O)[C@H](C(C)C)NC(=O)[C@H](CC(C)C)NC(=O)[C@H](CC(N)=O)NC(=O)[C@@H]4CCCN4C(=O)[C@H](CCCNC(=N)N)NC(=O)[C@H](CSSC[C@H](NC(=O)[C@H](CC(=O)O)NC(=O)[C@@H](N)CCC(=O)O)C(=O)N[C@@H](CC(C)C)C(=O)NCC(=O)N[C@@H](Cc4ccccc4)C(=O)N[C@@H](CCSC)C(=O)N[C@@H](CCCNC(=N)N)C(=O)N[C@@H](CCCCN)C(=O)N2)NC(=O)[C@H](CSSC[C@@H](C(=O)N[C@@H](CCCCN)C(=O)N[C@@H](Cc2ccc(O)cc2)C(=O)N[C@H](C(=O)N[C@@H](Cc2ccccc2)C(N)=O)C(C)C)NC(=O)[C@H](Cc2c[nH]c4ccccc24)NC(=O)[C@H](CCCCN)NC(=O)[C@H](Cc2cnc[nH]2)NC(=O)[C@H]([C@@H](C)O)NC(=O)[C@H](CCCNC(=N)N)NC(=O)[C@H](CO)NC3=O)NC(=O)[C@H](CCCCN)NC(=O)[C@H](CC(=O)O)NC(=O)[C@H](CC(N)=O)NC(=O)[C@H](CC(=O)O)NC(=O)[C@@H]2CCCN2C1=O`: the IC50 in assay [1] was over 5 µM; in assay [2] it was 0.27 µM.
`CC[C@@H](C)[C@H]1NC(=O)[C@H]2CSSC[C@@H]3NC(=O)[C@@H](C(C)C)NC(=O)[C@H](CC(C)C)NC(=O)[C@H](CC(N)=O)NC(=O)[C@@H]4CCCN4C(=O)[C@H](CCCNC(=N)N)NC(=O)[C@H](CSSC[C@@H](NC(=O)[C@@H](N)CC(=O)O)C(=O)N[C@H](C)C(=O)NCC(=O)N[C@@H](Cc4ccccc4)C(=O)N[C@H](CCSC)C(=O)N[C@@H](CCCNC(=N)N)C(=O)N[C@@H](CCCCN)C(=O)N2)NC(=O)[C@@H](CSSC[C@@H](C(=O)N[C@@H](CCCCN)C(=O)N[C@@H](Cc2ccc(O)cc2)C(=O)N[C@H](C(=O)N[C@@H](Cc2ccccc2)C(N)=O)C(C)C)NC(=O)[C@@H](Cc2c[nH]c4ccccc24)NC(=O)[C@H](CCCCN)NC(=O)[C@H](Cc2cnc[nH]2)NC(=O)[C@@H]([C@H](C)O)NC(=O)[C@@H](CCCNC(=N)N)NC(=O)[C@H](CO)NC3=O)NC(=O)[C@@H](CCCCN)NC(=O)[C@H](CC(=O)O)NC(=O)[C@@H](CC(N)=O)NC(=O)[C@H](CC(=O)O)NC(=O)[C@@H]2CCCN2C1=O`: the IC50 in assay [1] is over 5 µM; in assay [2], 0.43 µM.
